For one assay, the target named is T1, Adenosine receptor A1 (Rattus norvegicus, UniProt P25099).
T1 sequence (P25099 whole entry): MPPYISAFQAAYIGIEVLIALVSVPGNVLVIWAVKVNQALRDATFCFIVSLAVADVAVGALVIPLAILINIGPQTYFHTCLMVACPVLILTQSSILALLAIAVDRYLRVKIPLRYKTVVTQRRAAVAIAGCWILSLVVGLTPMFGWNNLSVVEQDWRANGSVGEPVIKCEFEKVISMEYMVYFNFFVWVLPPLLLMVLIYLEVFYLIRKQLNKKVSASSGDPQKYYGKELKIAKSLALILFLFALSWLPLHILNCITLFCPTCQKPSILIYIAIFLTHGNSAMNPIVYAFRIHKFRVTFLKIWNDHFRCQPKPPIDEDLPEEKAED
Description: Binding affinity at Adenosine A1 receptor in rat brain membranes by [3H]PIA displacement. It counts as cell membranes.

Assay [1] addresses T2, Adenosine receptor A3 (Homo sapiens, UniProt P0DMS8).
T2 sequence (P0DMS8 whole entry): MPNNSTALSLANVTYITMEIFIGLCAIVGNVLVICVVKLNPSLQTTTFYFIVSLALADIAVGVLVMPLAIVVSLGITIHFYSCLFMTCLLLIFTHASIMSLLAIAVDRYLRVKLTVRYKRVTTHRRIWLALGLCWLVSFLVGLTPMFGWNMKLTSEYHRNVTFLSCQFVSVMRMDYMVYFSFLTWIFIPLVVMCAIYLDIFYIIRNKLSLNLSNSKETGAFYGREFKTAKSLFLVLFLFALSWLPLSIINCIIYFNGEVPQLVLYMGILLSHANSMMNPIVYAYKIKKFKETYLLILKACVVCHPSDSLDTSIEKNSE
Put plainly: Binding affinity against human adenosine A3 receptor in HEK293 cells using [125I]AB-MECA […] radioligand. It counts as cell-based.

Assay [2] has as its target T3, Adenosine A2 receptor (Rattus norvegicus) (UniProt P29276+P30543). Put plainly: Percentage inhibition against Adenosine A2 receptor in rat striatal membranes using [3H]-CGS- 21680. Conditions: Striatum, Membrane, concentration not given here. It counts as cell membranes. The method, boiled down:
(§1)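 Rat striatal membranes, prepared with adenosine deaminase (3 units/mL) including a 30 min, 30 °C preincubation, ADA also present during radioligand incubation; [3H]CGS 21680 displacement. Test compounds from DMSO stocks, final DMSO ≤1%, at least five concentrations spanning 3 orders of magnitude.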

The target in assay [3] is T4, Adenosine receptor A3 (Rattus norvegicus, UniProt P28647).
T4 sequence (P28647 whole entry): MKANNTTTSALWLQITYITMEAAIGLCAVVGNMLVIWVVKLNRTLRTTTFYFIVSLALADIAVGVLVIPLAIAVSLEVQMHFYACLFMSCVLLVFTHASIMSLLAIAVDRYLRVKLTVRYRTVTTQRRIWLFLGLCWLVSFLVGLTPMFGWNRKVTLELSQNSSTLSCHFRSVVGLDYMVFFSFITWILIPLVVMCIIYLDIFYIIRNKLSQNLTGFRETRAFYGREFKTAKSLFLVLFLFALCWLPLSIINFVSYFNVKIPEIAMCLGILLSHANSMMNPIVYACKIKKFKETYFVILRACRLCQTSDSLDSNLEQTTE
Put plainly: (§2) Binding affinity for [125I]AB-MECA against rat Adenosine A3 receptor.

Assay [4] deals with Adenylate cyclase type 2 (Rattus norvegicus) (UniProt P26769). Description: Percent inhibition against adenylyl cyclase was measured using IB-MECA […] at 10E-6. The assay is classed as functional. The settings on record: concentration not given here. The method, boiled down: (§3)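 Membranes from CHO cells stably expressing rat A3 receptor (grown in F-12, 10% FBS, 37 °C, 5% CO2); [α-32P]ATP added with 1 μM forskolin and papaverine as phosphodiesterase inhibitor.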
Chain of Adenylate cyclase type 2 (Rattus norvegicus) (P26769 whole entry): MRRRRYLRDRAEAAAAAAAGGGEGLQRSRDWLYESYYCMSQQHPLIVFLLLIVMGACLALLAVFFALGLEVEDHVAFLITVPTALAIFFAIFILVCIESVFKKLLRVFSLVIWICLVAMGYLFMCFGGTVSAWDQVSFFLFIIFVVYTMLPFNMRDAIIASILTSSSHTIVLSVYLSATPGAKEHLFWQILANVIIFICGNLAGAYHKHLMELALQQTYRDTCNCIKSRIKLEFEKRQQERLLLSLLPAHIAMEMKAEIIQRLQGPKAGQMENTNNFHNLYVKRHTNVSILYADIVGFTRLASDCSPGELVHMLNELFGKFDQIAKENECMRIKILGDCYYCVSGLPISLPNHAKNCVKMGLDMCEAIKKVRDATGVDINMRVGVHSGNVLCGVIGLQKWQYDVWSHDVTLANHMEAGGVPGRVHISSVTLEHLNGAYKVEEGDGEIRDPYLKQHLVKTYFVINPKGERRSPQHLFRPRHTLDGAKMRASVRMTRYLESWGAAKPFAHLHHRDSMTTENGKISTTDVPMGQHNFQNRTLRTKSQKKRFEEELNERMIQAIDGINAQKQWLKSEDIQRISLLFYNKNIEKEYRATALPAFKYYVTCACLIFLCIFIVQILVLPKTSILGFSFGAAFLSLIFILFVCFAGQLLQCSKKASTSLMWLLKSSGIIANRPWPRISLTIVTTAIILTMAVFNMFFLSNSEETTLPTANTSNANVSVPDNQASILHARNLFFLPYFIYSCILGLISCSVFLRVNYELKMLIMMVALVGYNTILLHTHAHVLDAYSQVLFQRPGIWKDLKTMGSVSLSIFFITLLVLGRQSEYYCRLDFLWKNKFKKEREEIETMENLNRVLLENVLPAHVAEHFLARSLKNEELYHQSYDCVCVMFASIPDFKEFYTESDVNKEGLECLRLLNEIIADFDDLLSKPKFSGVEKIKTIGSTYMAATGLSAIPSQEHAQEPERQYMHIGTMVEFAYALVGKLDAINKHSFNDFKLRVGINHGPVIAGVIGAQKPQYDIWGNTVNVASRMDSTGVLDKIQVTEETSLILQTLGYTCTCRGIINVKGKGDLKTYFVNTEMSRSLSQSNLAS

The target is the same in assay [5]. Description: Percent inhibition against adenylyl cyclase was measured using IB-MECA […] at 10E-7. The assay is classed as functional. The settings on record: concentration not given here. The method, boiled down: as §3
The next assay concerns the target Adenosine A2 receptor (Rattus norvegicus, UniProt P29276+P30543). Description: Binding affinity at Adenosine A2 receptor in rat striatal membranes by [3H]-CGS- 21680 displacement. The assay is classed as cell membranes, Striatum, Membrane. The method, boiled down:
as §1

For assay [6], the system named is Adenosine A1 receptor (Rattus norvegicus) / A3 receptor (Homo sapiens). Put plainly: Ratio of binding affinities between rA1 and human A3.
In assay [7] the target is T5, Adenosine receptor A1 (Rattus norvegicus) (UniProt P25099).
T5 sequence (whole entry): T1 sequence (P25099 whole entry)
Put plainly: Percentage inhibition against Adenosine A1 receptor in rat brain membranes using [3H]-PIA. It counts as cell membranes. Details: concentration or dose not given beside the values. Conditions: concentration not given here.

Assay [8] deals with T6, Adenosine receptor A3 (Homo sapiens) (UniProt P0DMS8).
T6 sequence (whole entry): T2 sequence (P0DMS8 whole entry)
Put plainly: Binding affinity against human Adenosine A3 receptor in HEK293 cells using [125I]AB-MECA […]. The assay is classed as cell-based. The method, boiled down:
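Membranes of HEK-293 cells stably expressing human A3 receptor (0.3 mg protein/mL) in 50 mM Tris, 10 mM Mg2+, 1 mM EDTA, pH 8.0, with 0.3 nM [125I]AB-MECA final. Duplicate 1 h incubations at 25 °C, filtration over GF/B, gamma counting; nonspecific binding with 100 μM (R)-PIA; DMSO ≤1%.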

Assay [9] addresses T3, Adenosine A2 receptor (Rattus norvegicus). Description: Percent displacement at 10e-4 M against Adenosine A2 receptor in rat striatal membranes using [3H]-CGS- 21680. The assay is classed as cell membranes. The settings on record: Striatum, Membrane. The method, boiled down: as §1
Assay [10] has as its target T5, Adenosine receptor A1 (Rattus norvegicus). Description: Percent displacement against Adenosine A1 receptor in rat brain membranes using [3H]PIA at 10e-4 M. It counts as cell membranes.
Assay [11] has the same target. Put plainly: Percent inhibition at 10e-4 M against Adenosine A1 receptor in rat brain membranes using [3H]-PIA. It counts as cell membranes.
The target of assay [12] is T7, Adenosine receptor A3 (Rattus norvegicus) (UniProt P28647).
T7 sequence (whole entry): T4 sequence (P28647 whole entry)
Described as §2. Conditions: concentration not given here.

Assay [13] concerns the target T3, Adenosine A2 receptor (Rattus norvegicus). Description: Percent inhibition against Adenosine A2 receptor in rat striatal membranes using [3H]-CGS- 21680. The assay is classed as cell membranes. Conditions: Striatum, Membrane, concentration not given here. The method, boiled down:
as §1

Consider 35 molecules from ChEMBL document CHEMBL1129333, “Synthesis and biological activities of flavonoid derivatives as A3 adenosine receptor antagonists” (J Med Chem, 1996).

A word on the Ki: it is the dissociation constant of the complex between target and ligand, obtained from inhibition or displacement. One may read the inhibition as the percentage by which the read-out fell short of the control.

Turning to `O=C1CC(c2ccc(O)cc2)Oc2ccccc21` (stereo unspecified) [4'-HYDROXY-FLAVANONE], the inhibition constant (Ki) came to 11.5 µM at Adenosine receptor A1 and 42.8 µM on Adenosine receptor A3 [1]. Also, the inhibition in assay [2] was found to be 35%.
As for `CCOc1c2ccoc2cc2oc(/C=C/c3ccccc3)cc(=O)c12`, the Ki was found to be 12.3 µM on Adenosine receptor A3 [3] and 33.8 µM on Adenosine A2 receptor. In addition, the inhibition amounted to 40.9% in assay [4] and 21.2% in assay [5].
In the case of `CCCOc1cc(OCCC)c2c(=O)c(OCCC)c(-c3ccccc3)oc2c1`, the Ratio in assay [6] came out at 3.5.
In turn, `COc1cc(O)c2c(c1)OC(c1ccc(O)cc1)CC2=O` (stereo unspecified) came in with a Ki on Adenosine A2 receptor of 35.6 µM.
With `O=c1c(Cl)c(-c2ccccc2)oc2ccccc12`, the Ki at Adenosine receptor A1 stood at 2.48 µM; on Adenosine receptor A3 [1], 11.5 µM; on Adenosine A2 receptor it was 25.1 µM.
At Adenosine A2 receptor, `COc1c2ccoc2cc2oc(C)cc(=O)c12` [VISNAGIN] gave an inhibitory constant (Ki) of 42.4 µM. The molecule further yielded an inhibition in [7] of 36%.
Consider `O=C1c2ccccc2OC(c2ccccc2O)C1O` (stereo unspecified), for which the affinity on Adenosine receptor A1, expressed as Ki, was 91.9 µM. Besides, in assay [8] (concentration not given here), the inhibition was determined as 27%. In assay [9], this molecule gave a Displacement below 10%. The Ratio in assay [6] is below 1.
As for `CCOc1cc(OCC)c2c(=O)c(OCC)c(-c3ccccc3)oc2c1`, the results for the Ki on Adenosine receptor A3 [3] and at Adenosine A2 receptor were 18.2 µM and 3.31 µM, respectively. In addition, the inhibition came out at 19.1% in assay [4] and 2.2% in assay [5].
Turning to `COc1c2ccoc2cc2oc(/C=C/C=C/c3ccccc3)cc(=O)c12`, the Displacement in assay [10], in assay [8] and in [9] was below 10% each time.
For the molecule `O=c1cc(-c2ccccc2)oc2ccc(Cl)cc12`, the inhibition in assay [7] came out at 28%. The Displacement in assay [9] was below 10%.
Take `CCOc1ccc(-c2oc3cc(OCC)cc(OCC)c3c(=O)c2OCC)c(OCC)c1`: on Adenosine A2 receptor, the inhibition constant (Ki) was 26.8 µM.
Take `CSc1sc(C(=O)NN)c2c1C=CCC2`: the affinity on Adenosine receptor A3 [1] corresponds to a Ki of 13 µM.
On to `COc1c2ccoc2cc2oc(/C=N/c3ccccc3)cc(=O)c12`, for which the Displacement in assay [10] and in assay [9] was below 10% in each case. The molecule further displayed an inhibition constant Ki on Adenosine receptor A3 [1] of 9.18 µM. Further, the Ratio in assay [6] is above 20.
Molecule `C=C1C(C)C2C(Cc3ccccc3)NC(=O)C23C(OC(C)=O)/C=C\C(C)(O)CC(C)C/C=C/C3C1O` (stereo unspecified) had an inhibition constant Ki at Adenosine receptor A3 [1] of 23 µM.
As to `COc1ccc2c(c1)C(=O)[C@H](O)[C@@H](/C=C/c1ccccc1)O2` (relative stereo), the Displacement in assay [11] and in assay [9] was below 10% each time. Also, the values for the inhibition in [12], in assay [4] and in assay [5] were 43%, 39.2% and 25.9%, respectively. Besides, the Ratio in assay [6] is above 8.
Consider `OCCN(CCO)C1=NC(N2CCCCC2)c2nc(N(CCO)CCO)nc(N3CCCCC3)c2N1` (stereo unspecified), for which the inhibition constant (Ki) at Adenosine receptor A3 [1] is 19 µM.
`O=S(=O)(c1cccc2cnccc12)N1CCNCC1`: on Adenosine receptor A3 [1], the affinity, expressed as Ki, was 25 µM.
As for `COc1cc(OC)c2c(=O)c(OC)c(-c3ccccc3)oc2c1`, the Ki at Adenosine A2 receptor amounted to 6.45 µM.
Same read-out and setting: under `CCOc1cc(O)c2c(=O)c(OCC)c(-c3ccccc3)oc2c1` stands 63.8 µM.
Consider `COc1c2ccoc2cc2oc(/C=C/c3ccccc3)cc(=O)c12`, for which the Ki on Adenosine A2 receptor came to 11.5 µM. The Ratio in [6] worked out at 0.37.
For `CCOc1ccc(-c2oc3cc(OCC)cc(O)c3c(=O)c2OCC)c(OCC)c1`, the Displacement in [10] and in assay [9] was below 10% in each case. For the same molecule, the Ratio in assay [6] is above 40.
For the molecule `COc1ccc(-c2oc3cc(OC)cc(OC)c3c(=O)c2OC)c(OC)c1`, the inhibition constant Ki at Adenosine A2 receptor amounted to 46.7 µM.
On the same count and under the same terms, under `O=c1c(O)c(-c2ccc(O)cc2O)oc2cc(O)cc(O)c12` [MORIN] stands 17.3 µM.
At Adenosine receptor A3 [1], `Nc1nc2ncc(NCc3ccc(C(=O)NC(CCC(=O)O)C(=O)O)cc3)nc2c(=O)[nH]1` (stereo unspecified) returned an inhibition constant (Ki) of 28 µM.
In [10], `CCOc1c2ccoc2cc2oc(/C=C/C=C/c3ccccc3)cc(=O)c12` returned a Displacement below 10%. Also, the values for the inhibition constant Ki at Adenosine receptor A3 [1] and on Adenosine A2 receptor were 45.5 µM and 167 µM, respectively. Also, the Ratio in [6] is above 4.
Take `O=c1c(Cl)c(-c2ccccc2)oc2ccc(Cl)cc12`: the inhibition constant Ki at Adenosine receptor A3 [1] came out at 0.741 µM; at Adenosine A2 receptor, 54.5 µM. In addition, the inhibition in assay [7] is 15%. The Ratio in assay [6] was above 100.
With `O=C1CC(c2ccccc2O)Oc2ccccc21` (stereo unspecified) [2'-HYDROXY-FLAVANONE], the inhibition constant Ki at Adenosine A2 receptor was found to be 17.6 µM.
`COc1c2ccoc2cc2oc(C=O)cc(=O)c12` returned a Displacement in [10] below 10%. The same molecule came in with an inhibition in assay [13] of 25%. Moreover, the Ratio in assay [6] is above 2.
With `COc1cc2oc(-c3ccc(O)cc3O)c(CC=C(C)C)c(=O)c2c(O)c1/C=C/C(C)C` [ARTOCARPIN], the Ki was 9.09 µM at Adenosine receptor A1 and 4.59 µM on Adenosine receptor A3 [1]. The molecule also returned a Displacement in assay [9] below 10%.
With `O=c1c(O)c(-c2ccccc2)oc2cc(O)cc(O)c12` [GALANGIN], on Adenosine A2 receptor, the Ki is 0.966 µM.
On Adenosine receptor A3 [1], `OC12CCCCC1=Nc1ccccc12` (stereo unspecified) returned an inhibition constant Ki of 22 µM.
With `Cc1cc(C)c(-c2oc3ccc(Cl)cc3c(=O)c2Cl)c(C)c1`, the affinity on Adenosine receptor A3 [1] corresponds to a Ki of 5.24 µM. Moreover, the inhibition in [7] was 37%. The molecule further returned a Displacement in assay [9] below 10%.
In the case of `O=c1ccnc2ccccn12`, at Adenosine receptor A3 [1], the inhibition constant (Ki) turned out to be 48 µM.
For `O=c1cc(-c2ccccc2)oc2ccccc12` [FLAVONE], on Adenosine A2 receptor, the Ki turned out to be 3.45 µM.
As for `COc1cc(OC)c(-c2oc3ccccc3c(=O)c2O)c(OC)c1`, the Displacement in assay [9] was below 10%. Besides, the Ratio in assay [6] is 0.15.
